Tests used:
[1] = Cytotoxicity upon MPMs (mouse peritoneal macrophages) at 3.1 uM conc.;NT=No Toxicity
Procedure, shortened: (§1)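 Mouse peritoneal macrophages harvested 48 h after potato-starch stimulation and seeded at 30000 cells/well. After 24 h, washed and exposed to 2-fold drug dilutions in RPMI + 5% FCS (final DMSO below 0.5%) at 37 °C, 5% CO₂, for 7 days. Toxicity scored microscopically as toxic or not versus untreated controls.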

[2] = Cytotoxicity upon MPMs (mouse peritoneal macrophages) at 6.3 uM; procedure, shortened: as §1
[3] = Cytotoxicity upon MRC-5 cells (diploid embryonic lung cell line) at 12.5 uM; type: cell-based, MRC5; details: human
Procedure, shortened: (§2)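 MRC-5 human diploid embryonic lung cells seeded at 5000/well, washed after 24 h, then given 2-fold drug dilutions in RPMI + 5% FCS (final DMSO below 0.5%). Incubated at 37 °C, 5% CO₂, for 7 days. MTT read-out at 540 nm, scored as percent absorbance reduction versus untreated controls.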

[4] = Cytotoxicity upon MRC-5 cells (diploid embryonic lung cell line) at 3.1 uM; type: cell-based, MRC5; details: human; procedure, shortened: as §2
[5] = Cytotoxicity upon MRC-5 cells (diploid embryonic lung cell line) at 6.3 uM; type: cell-based, MRC5; details: human; procedure, shortened: as §2
[6] = Cytotoxicity upon MPMs (mouse peritoneal macrophages) at 12.5 uM conc.; Toxic; procedure, shortened: as §1
Plasmodium falciparum [7] = assay: Inhibitory activity against chloroquine-resistant Plasmodium falciparum FcB1R; type: functional, organism-based; details: Plasmodium falciparum
[8] = Cytotoxicity upon MPMs (mouse peritoneal macrophages) at 12.5 uM conc.;NT=No Toxicity; procedure, shortened: as §1
[9] = Cytotoxicity upon MPMs (mouse peritoneal macrophages) at 2 uM; procedure, shortened: as §1
[10] = Cytotoxicity upon MRC-5 cells (diploid embryonic lung cell line) at 25 uM conc.; type: cell-based, MRC5; details: human; procedure, shortened: as §2
[11] = Cytotoxicity upon MRC-5 cells (diploid embryonic lung cell line) at 1.6 uM conc.; type: cell-based, MRC5; details: human; procedure, shortened: as §2
[12] = Cytotoxicity upon MRC-5 cells (diploid embryonic lung cell line) at 1 uM; type: cell-based, MRC5; details: human; procedure, shortened: as §2
[13] = Cytotoxicity upon MRC-5 cells (diploid embryonic lung cell line) at 32 uM; type: cell-based, MRC5; details: human; procedure, shortened: as §2
[14] = Cytotoxicity upon MRC-5 cells (diploid embryonic lung cell line) at 8 uM; type: cell-based, MRC5; details: human; procedure, shortened: as §2
[15] = Cytotoxicity upon MPMs (mouse peritoneal macrophages) at 2 uM conc.; Toxic; procedure, shortened: as §1
[16] = Cytotoxicity upon MPMs (mouse peritoneal macrophages) at 32 uM; procedure, shortened: as §1
[17] = Cytotoxicity upon MPMs (mouse peritoneal macrophages) at 8 uM; procedure, shortened: as §1
Plasmodium falciparum [18] = assay: Inhibitory activity against chloroquine-resistant Plasmodium falciparum K1; type: functional, organism-based
Plasmodium falciparum [19] = assay: Inhibitory activity against chloroquine-sensitive Plasmodium falciparum THAI

Row | SMILES | NT [1] | NT [2] | cytotoxicity at 12.5 µM [3] [%] | cytotoxicity at 3.1 µM [4] [%] | cytotoxicity at 6.3 µM [5] [%] | Cytotoxicity [6] | IC50 (Plasmodium falciparum [7]) [µM] | NT [8] | NT [9] | cytotoxicity at 25 µM [10] [%] | cytotoxicity at 1.6 µM [11] [%] | cytotoxicity at 1 µM [12] [%] | cytotoxicity at 32 µM [13] [%] | cytotoxicity at 8 µM [14] [%] | Cytotoxicity [15] | Cytotoxicity [16] | Cytotoxicity [17] | IC50 (Plasmodium falciparum [18]) [µM] | IC50 (Plasmodium falciparum [19]) [µM]
1 | CC1CCN(CCC(=O)Nc2cc(CO)cc(Nc3ccnc4cc(Cl)ccc34)c2)CC1 | Cytotoxicity upon MPMs at 6.3 uM | Cytotoxicity upon MPMs at 6.3 uM | 100 | 0 | 0 | Toxic | 0.136 | – | – | – | – | – | – | – | – | – | – | – | –
2 | CC1CCN(CCCCCCCCCCCC(=O)Nc2cc(CO)cc(Nc3ccnc4cc(Cl)ccc34)c2)CC1 | Cytotoxicity upon MPMs at 6.3 uM | Cytotoxicity upon MPMs at 6.3 uM | 100 | 0 | 0 | Toxic | 0.086 | – | – | – | – | – | – | – | – | – | – | – | –
3 | O=C(CCl)Nc1cc(CO)cc(Nc2ccnc3cc(Cl)ccc23)c1 | Cytotoxicity upon MPMs at 6.3 uM | Cytotoxicity upon MPMs at 6.3 uM | 92 | 0 | 0 | Toxic | > 1 | – | – | – | – | – | – | – | – | – | – | – | –
4 | O=C(CN1CCCC1)Nc1cc(CO)cc(Nc2ccnc3cc(Cl)ccc23)c1 | Cytotoxicity upon MPMs at 6.3 uM | Cytotoxicity upon MPMs at 6.3 uM | 0 | 0 | 0 | Toxic | 0.044 | – | – | – | – | – | – | – | – | – | – | – | –
5 | O=C(CN1CCCCC1)Nc1cc(COC(=O)CCCCCN2CCCCC2)cc(Nc2ccnc3cc(Cl)ccc23)c1 | – | Cytotoxicity upon MPMs at 2 uM | – | – | 81 | – | 0.0274 | Cytotoxicity upon MPMs at 2 uM | Cytotoxicity upon MPMs at 2 uM | 92 | 0 | – | – | – | – | – | – | – | –
6 | O=C(CN1CCCCC1)Nc1cc(COC(=O)CCN2CCCCC2)cc(Nc2ccnc3cc(Cl)ccc23)c1 | – | Cytotoxicity upon MPMs at 2 uM | – | – | 0 | – | 0.0783 | Cytotoxicity upon MPMs at 2 uM | Cytotoxicity upon MPMs at 2 uM | 90 | 0 | – | – | – | – | – | – | – | –
7 | CN1CCN(CCCCC(=O)OCc2cc(NC(=O)CN3CCCCC3)cc(Nc3ccnc4cc(Cl)ccc34)c2)CC1 | – | Cytotoxicity upon MPMs at 2 uM | – | – | 0 | – | 0.0651 | Cytotoxicity upon MPMs at 2 uM | Cytotoxicity upon MPMs at 2 uM | 97 | 0 | – | – | – | – | – | – | – | –
8 | O=C(CN1CCCCC1)Nc1cc(COC(=O)c2ccccc2)cc(Nc2ccnc3cc(Cl)ccc23)c1 | – | Cytotoxicity upon MPMs at 2 uM | – | – | 38 | Toxic | 0.0755 | – | Cytotoxicity upon MPMs at 2 uM | 66 | 20 | – | – | – | – | – | – | – | –
9 | O=C(CN1CCCCC1)Nc1cc(CNCc2ccc(Cl)cc2)cc(Nc2ccnc3cc(Cl)ccc23)c1 | – | – | – | – | – | – | 0.0046 | – | – | – | – | 100 | 100 | 100 | Toxic | Cytotoxicity upon MPMs at 32 uM | Cytotoxicity upon MPMs at 32 uM | – | –
10 | CCN(CC)c1ccc(CN2CCN(Cc3cc(NC(=O)CN4CCCCC4)cc(Nc4ccnc5cc(Cl)ccc45)c3)CC2)cc1 | – | – | – | – | – | – | 0.0119 | – | – | – | – | 100 | 100 | 100 | Toxic | Cytotoxicity upon MPMs at 32 uM | Cytotoxicity upon MPMs at 32 uM | – | –
11 | O=C(CN1CCCCC1)Nc1cc(COC(=O)CCCCN2CCCC2)cc(Nc2ccnc3cc(Cl)ccc23)c1 | – | Cytotoxicity upon MPMs at 2 uM | – | – | 83 | – | 0.023 | Cytotoxicity upon MPMs at 2 uM | Cytotoxicity upon MPMs at 2 uM | 82 | 0 | – | – | – | – | – | – | – | –
12 | CN1CCN(CC(=O)Nc2cc(CO)cc(Nc3ccnc4cc(Cl)ccc34)c2)CC1 | Cytotoxicity upon MPMs at 6.3 uM | Cytotoxicity upon MPMs at 6.3 uM | 0 | 0 | 0 | – | 0.344 | Cytotoxicity upon MPMs at 6.3 uM | – | – | – | – | – | – | – | – | – | – | –
13 | COc1ccc(CNCc2cc(NC(=O)CN3CCCCC3)cc(Nc3ccnc4cc(Cl)ccc34)c2)cc1 | – | – | – | – | – | – | 0.0044 | – | – | – | – | 100 | 100 | 100 | Toxic | Cytotoxicity upon MPMs at 32 uM | Cytotoxicity upon MPMs at 32 uM | – | –
14 | CC1CCN(CCCCCCCC(=O)Nc2cc(CO)cc(Nc3ccnc4cc(Cl)ccc34)c2)CC1 | Cytotoxicity upon MPMs at 6.3 uM | Cytotoxicity upon MPMs at 6.3 uM | 0 | 0 | 0 | – | 0.308 | Cytotoxicity upon MPMs at 6.3 uM | – | – | – | – | – | – | – | – | – | – | –
15 | CC1CCN(CCCCC(=O)Nc2cc(CO)cc(Nc3ccnc4cc(Cl)ccc34)c2)CC1 | Cytotoxicity upon MPMs at 6.3 uM | Cytotoxicity upon MPMs at 6.3 uM | 0 | 0 | 0 | – | 0.465 | Cytotoxicity upon MPMs at 6.3 uM | – | – | – | – | – | – | – | – | – | – | –
16 | O=C(Nc1cc(CO)cc(Nc2ccnc3cc(Cl)ccc23)c1)c1ccccc1 | Cytotoxicity upon MPMs at 6.3 uM | Cytotoxicity upon MPMs at 6.3 uM | 0 | 0 | 0 | – | > 1 | Cytotoxicity upon MPMs at 6.3 uM | – | – | – | – | – | – | – | – | – | – | –
17 | O=C(CN1CCOCC1)Nc1cc(CO)cc(Nc2ccnc3cc(Cl)ccc23)c1 | Cytotoxicity upon MPMs at 6.3 uM | Cytotoxicity upon MPMs at 6.3 uM | 0 | 0 | 0 | – | > 1 | Cytotoxicity upon MPMs at 6.3 uM | – | – | – | – | – | – | – | – | – | – | –
18 | CCN(CC)CCCCC(=O)OCc1cc(NC(=O)CN2CCCCC2)cc(Nc2ccnc3cc(Cl)ccc23)c1 | – | Cytotoxicity upon MPMs at 2 uM | – | – | 13 | – | 0.141 | Cytotoxicity upon MPMs at 2 uM | Cytotoxicity upon MPMs at 2 uM | 22 | 0 | – | – | – | – | – | – | – | –
19 | O=C(CN1CCCCC1)Nc1cc(COC(=O)CN2CCCCC2)cc(Nc2ccnc3cc(Cl)ccc23)c1 | – | – | – | – | 0 | – | 0.054 | – | – | 93 | 0 | – | – | – | – | – | – | – | –
20 | O=C(CO)Nc1cc(CO)cc(Nc2ccnc3cc(Cl)ccc23)c1 | Cytotoxicity upon MPMs at 6.3 uM | Cytotoxicity upon MPMs at 6.3 uM | 0 | 0 | 0 | – | > 1 | Cytotoxicity upon MPMs at 6.3 uM | – | – | – | – | – | – | – | – | – | – | –
21 | O=C(CNCc1ccccc1)Nc1cc(CO)cc(Nc2ccnc3cc(Cl)ccc23)c1 | Cytotoxicity upon MPMs at 6.3 uM | Cytotoxicity upon MPMs at 6.3 uM | 0 | 0 | 0 | – | 0.193 | Cytotoxicity upon MPMs at 6.3 uM | – | – | – | – | – | – | – | – | – | – | –
22 | O=C(CN1CCCCC1)Nc1cc(COC(=O)CCCCBr)cc(Nc2ccnc3cc(Cl)ccc23)c1 | – | Cytotoxicity upon MPMs at 2 uM | – | – | 0 | – | 0.151 | Cytotoxicity upon MPMs at 2 uM | Cytotoxicity upon MPMs at 2 uM | 0 | 0 | – | – | – | – | – | – | – | –
23 | Nc1cc(CO)cc(Nc2ccnc3cc(Cl)ccc23)c1 | Cytotoxicity upon MPMs at 2 uM | Cytotoxicity upon MPMs at 2 uM | 0 | 0 | 0 | – | 0.279 | Cytotoxicity upon MPMs at 2 uM | Cytotoxicity upon MPMs at 2 uM | – | 0 | – | – | – | – | – | – | – | –
24 | O=C(CN1CCCCC1)Nc1cc(CN2CCCCC2)cc(Nc2ccnc3cc(Cl)ccc23)c1 | – | – | – | – | – | – | 0.0102 | – | – | – | – | 43 | 100 | 100 | Toxic | Cytotoxicity upon MPMs at 32 uM | Cytotoxicity upon MPMs at 32 uM | 0.0081 | 0.0067
25 | CCN(CC)Cc1cc(NC(=O)CN2CCCCC2)cc(Nc2ccnc3cc(Cl)ccc23)c1 | – | – | – | – | – | – | 0.0082 | – | – | – | – | 0 | 100 | 100 | Toxic | Cytotoxicity upon MPMs at 32 uM | Cytotoxicity upon MPMs at 32 uM | – | –
26 | CCN(CC)CC(=O)Nc1cc(CO)cc(Nc2ccnc3cc(Cl)ccc23)c1 | Cytotoxicity upon MPMs at 6.3 uM | Cytotoxicity upon MPMs at 6.3 uM | 0 | 0 | 0 | Toxic | 0.0416 | – | – | – | – | – | – | – | – | – | – | – | –

From ChEMBL document CHEMBL1134569, “Synthesis and in vitro and in vivo antimalarial activity of new 4-anilinoquinolines” (J Med Chem, 2001)
